Compound activity from PubChem.
Shown are actives, neighbours in structure and some others; about 2.9% of the full set was active somewhere.
HSP90 inh – HSP90 inhibitors, primary screen, cell lysate, luminescence; Rabbit reticulocyte lysate, luciferase refolding luminescence, 3 h; inhibition, % at 5.6 µM; AID 1789, 2009; 290,000 compounds, 0.91% hits; Heat shock protein HSP 90 (rabbit reticulocyte lysate; luciferase refolding);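 active means inhibition above the screen-wide mean plus 3 SD, computed separately per campaign, cut at about 16% in these data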;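 further: inhibitors lower the luminescence because luciferase stays unfolded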
SENP1 inh – human SENP1 catalytic domain inhibitors, primary screen, biochemical, FRET, uHTS | 360,000 compounds, 0.21% hits | inhibition, % at 10 µM | Sentrin-specific protease 1 (Homo sapiens), Q9P0U3 | recombinant SENP1 catalytic domain, CyPet-SUMO1-YPet FRET cleavage;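 active means inhibition at least 30% at 10 µM, raw YFP signal under a set limit, fluorescence ratio 0.5 to 1.5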
Target sequence (Q9P0U3 419-644 limits assumed): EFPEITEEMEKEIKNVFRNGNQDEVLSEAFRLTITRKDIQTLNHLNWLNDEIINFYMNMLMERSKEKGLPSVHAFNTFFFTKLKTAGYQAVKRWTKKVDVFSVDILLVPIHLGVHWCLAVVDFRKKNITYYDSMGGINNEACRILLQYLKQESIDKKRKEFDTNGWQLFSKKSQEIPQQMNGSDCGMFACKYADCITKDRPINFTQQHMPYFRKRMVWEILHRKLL
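Test system: hSENP1 catalytic domain, recombinant; Amount: 20 pM final SENP1 enzyme; Medium: Tris pH 8 buffer plus EDTA, NaCl, BME, BSA, NP40, catalase; Schedule: 50 min enzyme reaction, room temperature, light-protected; Technique: FRET fluorescence in CFP and YFP emission channels; Controls: no-enzyme wells low, DMSO-plus-enzyme wells high control.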
SENP8 block-1 – human SENP8 protease inhibitors, primary screen, biochemical, fluorescence, Nedd8 protein substrate, uHTS; 360,000 compounds, 0.64% hits; AID 602440, 2012; recombinant SENP8; Sentrin-specific protease 8 (Homo sapiens), Q96LD8; inhibition, % at 20 µM; in the data active means inhibition mostly above about 40%, no sharp cut-off; inactive means mostly below about 27%
Target sequence (Q96LD8 whole entry, looked up): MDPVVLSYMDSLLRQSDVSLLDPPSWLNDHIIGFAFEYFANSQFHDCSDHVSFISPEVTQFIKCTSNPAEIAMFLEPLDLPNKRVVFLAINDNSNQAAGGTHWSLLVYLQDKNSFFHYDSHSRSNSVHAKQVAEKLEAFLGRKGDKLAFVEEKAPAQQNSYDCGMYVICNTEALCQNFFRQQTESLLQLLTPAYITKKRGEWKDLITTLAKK
SENP7 block – SENP7 protease inhibitors, primary screen, biochemical, luminescence, uHTS; Sentrin-specific protease 7 (Homo sapiens), Q9BQF6; recombinant SENP7, Z-RLRGG-aminoluciferin luminescence, 40 min; inhibition, % at 5 µM; 330,000 compounds, 1.5% hits; AID 434973, 2010;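 active means inhibition above about 50% at the single test dose, limit read from the data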
SENP8 block-2 – SENP8 protease inhibitors, primary screen, biochemical, luminescence | inhibition, % at 10 µM | 330,000 compounds, 1.2% hits | purified SENP8, Z-RLRGG-aminoluciferin cleavage | Sentrin-specific protease 8 (Homo sapiens), Q96LD8; in the data active means inhibition above about 50%
SENP6 block – SENP6 protease inhibitors, primary screen, biochemical, luminescence, uHTS. Recombinant SENP6 catalytic domain, aminoluciferin luminescence. inhibition, % at 10 µM. 330,000 compounds, 1.8% hits. AID 2599, 2010;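 active means inhibition above about 50% at the single tested dose, limit read from the data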
SENP8 confirm – SENP8 protease inhibitors, retest, confirmation, biochemical, luminescence, single concentration; inhibition, % at 12.5 µM; 6,200 compounds, 40% hits; shares compounds with SENP7 block; Recombinant SENP8, Z-RLRGG-aminoluciferin luminescence, 60 min;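 active means mean inhibition across replicates above about 50%, limit read from the data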
SENP6 conf – SENP6 protease inhibitors, confirmation, biochemical, luminescence, single concentration. shares compounds with SENP7 block. inhibition, % at 12.5 µM. 6,200 compounds, 58% hits. recombinant SENP6, Z-RLRGG-aminoluciferin luminescence
SENP7 confirm – SENP7 protease inhibitors, retest, confirmation, biochemical, luminescence, single concentration; recombinant SENP7, Z-RLRGG-aminoluciferin luminescence, 40 min; 6,200 compounds, 69% hits; shares compounds with SENP7 block; inhibition, % at 12.5 µM
Casp3 select – caspase-3 protease inhibitors, confirmation, selectivity assay for SENP inhibitor project, biochemical, single concentration. 6,200 compounds, 60% hits. purified caspase-3, Z-DEVD-aminoluciferin luminescence, 60 min. inhibition, % at 12.5 µM. shares compounds with SENP7 block. AID 488918, 2010;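 active means mean inhibition above about 50%, limit read from the data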
Target sequence (P42574 28-227 limits assumed): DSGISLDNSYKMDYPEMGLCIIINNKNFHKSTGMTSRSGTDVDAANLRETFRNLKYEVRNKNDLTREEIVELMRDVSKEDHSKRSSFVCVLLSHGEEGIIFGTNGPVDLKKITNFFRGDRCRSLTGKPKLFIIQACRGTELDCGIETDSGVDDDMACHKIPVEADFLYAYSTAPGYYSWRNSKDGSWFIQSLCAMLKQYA
SENP luc ctr – interferes with luciferase luminescence in SENP counter-screen. 6,200 compounds, 39% hits. shares compounds with SENP7 block. Pre-incubated SENP8/Z-RLRGG-aminoluciferin, luciferase luminescence interference. inhibition, % at 12.5 µM;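 active means mean inhibition above about 50% when retested at one dose, limit read from the data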
Of the large screens only hits and unclear results are named; the others gave an inactive call (follow-up assays come after a bar, where shown).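 How the source made its calls, unless noted: active means mean inhibition above about 50% in the one-dose retest (limit read from the data); inactive means the rest.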

COCCNC(=O)c1c(NC(=O)c2ccc(Br)o2)n(Cc2ccccc2)c2nc3ccccc3nc12	SENP8 block-2 82.2, SENP6 block 82.8 | SENP8 confirm inactive | SENP6 conf inactive | SENP7 confirm inactive | Casp3 select inactive | SENP luc ctr inactive
CN1CC[C@@]2(C)c3cc(O)ccc3N(C)C2O1 (stereo partly drawn)	SENP6 block 57 (no result: HSP90 inh) | SENP8 confirm inactive | SENP6 conf 56 | SENP7 confirm inactive | Casp3 select inactive | SENP luc ctr inactive
Cc1cccc(N=Nc2ccc(N(C)C)cc2)c1	SENP7 block 87.1, SENP8 block-2 84.3, SENP6 block 90.2 | SENP8 confirm inactive | SENP6 conf 82.7 | SENP7 confirm inactive | Casp3 select inactive | SENP luc ctr inactive
O=C(Nc1ccc(Cl)c(Cl)c1)c1ccco1	SENP8 block-2 51, SENP6 block 56 | SENP8 confirm 60 | SENP6 conf 58 | SENP7 confirm 85 | Casp3 select inactive | SENP luc ctr inactive
CN(C)c1ccccc1	none (no result: HSP90 inh, SENP7 block, SENP8 block-2, SENP6 block)
CC(C)OCCCNC(=O)c1c(N)n(Cc2cccs2)c2nc3ccccc3nc12	SENP6 block 64 | SENP8 confirm inactive | SENP6 conf inactive | SENP7 confirm inactive | Casp3 select inactive | SENP luc ctr inactive
COC(=O)C1=C(c2ccc3ccccc3c2)C[C@@H]2CC[C@H]1N2C(=O)N1CCCCC1	none (no result: HSP90 inh)
COCCCNC(=O)c1c(N)n(Cc2ccco2)c2nc3ccccc3nc12	none
COc1ccccc1N=Cc1c(O)n(C)c(=O)n(C)c1=O	SENP7 block 56, SENP6 block 63 | SENP8 confirm inactive | SENP6 conf inactive | SENP7 confirm 73 | Casp3 select inactive | SENP luc ctr 59
O=C1NC(=O)C(=Cc2cccc(OCCOc3ccccc3)c2)C(=O)N1	none
CN(Cc1cccc(-c2ccncc2)c1)C(=O)Oc1ccccc1Cc1ccccc1	none (no result: HSP90 inh, SENP7 block, SENP8 block-2, SENP6 block)
CC(C)CNC(=O)c1c(N)n(Cc2ccco2)c2nc3ccccc3nc12	none
c1ccc2c(NC3=NCCS3)cccc2c1	SENP7 block 61, SENP8 block-2 88, SENP6 block 76 | SENP8 confirm inactive | SENP6 conf inactive | SENP7 confirm inactive | Casp3 select inactive | SENP luc ctr inactive
O=C(N/N=C/c1c(O)n(-c2ccccc2)c(=S)[nH]c1=O)c1ccccc1	none
CCCNC(=O)c1c(N)n(Cc2ccc3c(c2)OCO3)c2nc3ccccc3nc12	SENP8 block-2 53, SENP6 block 54 | SENP8 confirm inactive | SENP6 conf inactive | SENP7 confirm inactive | Casp3 select inactive | SENP luc ctr inactive
O=C(N/N=C/c1c(O)n(C2CC2)c(=S)[nH]c1=O)c1ccccc1O	SENP7 block 83, SENP8 block-2 83, SENP6 block 82 | SENP8 confirm 88 | SENP6 conf 86 | SENP7 confirm 95 | Casp3 select 87 | SENP luc ctr inactive
Cc1ccc(NC(=O)c2snnc2C)cc1Cl	SENP7 block 60, SENP6 block 65 | SENP8 confirm inactive | SENP6 conf inactive | SENP7 confirm 83 | Casp3 select 64 | SENP luc ctr 61
COCCCNC(=O)c1c(NC(=O)c2ccco2)n(Cc2ccccc2)c2nc3ccccc3nc12	none
Clc1cccc(Cl)c1NC1=NCCS1	none (no result: HSP90 inh, SENP7 block, SENP8 block-2, SENP6 block)
CCCCNC(=O)c1c(N)n(CCCOC)c2nc3ccccc3nc12	SENP8 block-2 86, SENP6 block 89 | SENP8 confirm inactive | SENP6 conf inactive | SENP7 confirm inactive | Casp3 select inactive | SENP luc ctr inactive
CCOc1ccc(NC(=O)c2c(O)[nH]c(=O)[nH]c2=O)cc1	SENP7 block 80, SENP8 block-2 59, SENP6 block 74 (no result: HSP90 inh) | SENP8 confirm 71 | SENP6 conf 59 | SENP7 confirm 95 | Casp3 select 84 | SENP luc ctr inactive
C=CCN1C[C@@H](C)N(C(c2ccc(C(=O)N(CC)CC)cc2)c2cccc(OC)c2)C[C@@H]1C (stereo partly drawn)	none (no result: HSP90 inh)
CN(C)C(=O)Oc1ccc(OC(=O)c2ccccc2)cc1	SENP8 block-2 81, SENP6 block 90 | SENP8 confirm 65 | SENP6 conf 89 | SENP7 confirm 98 | Casp3 select 92 | SENP luc ctr 51
CCCCCn1c(NC(=O)c2ccco2)c(C(=O)OCC)c2nc3ccccc3nc21	SENP8 block-2 80, SENP6 block 79 | SENP8 confirm inactive | SENP6 conf inactive | SENP7 confirm inactive | Casp3 select inactive | SENP luc ctr inactive
COc1ccc(C(=O)NC(=S)N2C[C@H]3C[C@H](C2)c2cccc(=O)n2C3)cc1	none
CCCOC(=O)c1ccc(-[n+]2c(-c3ccccc3)cc(-c3ccccc3)cc2-c2ccccc2)cc1	none (no result: HSP90 inh)
CCOC(=O)[C@]12Cc3cc(Cl)ccc3[C@H]1N(C1CCCCC1)C(=O)c1cc(OC)ccc12	none (no result: HSP90 inh, SENP7 block, SENP8 block-2, SENP6 block)
CCOC(=O)c1ccc(NC(=O)c2c(O)[nH]c(=O)[nH]c2=O)cc1	SENP7 block 72, SENP8 block-2 66, SENP6 block 83 | SENP8 confirm inactive | SENP6 conf inactive | SENP7 confirm inactive | Casp3 select inactive | SENP luc ctr inactive
O=C(NN=Cc1ccc(N(CCCl)CCCl)cc1)c1cccnc1	none (no result: HSP90 inh, SENP7 block, SENP8 block-2, SENP6 block)
COCCNC(=O)c1c(N)n(CCC(C)C)c2nc3ccccc3nc12	SENP8 block-2 81, SENP6 block 86 | SENP8 confirm inactive | SENP6 conf inactive | SENP7 confirm inactive | Casp3 select inactive | SENP luc ctr inactive
O=C(Nc1ccccc1)N1Cc2ccccc2-n2nncc2C1	none (no result: HSP90 inh, SENP7 block, SENP8 block-2, SENP6 block)
